Test results from PMC2736393 (Biochemistry, 2009).
Each block holds one molecule with its values, some of them ahead of it. No end group written: not given here.

Legend:
[1] = Circular dichroism of GRK2 peptides; type: physicochemical; settings: 16 µM peptide in PBS pH 7.0, 4°C
In short: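 Far-UV CD spectra recorded at 4°C over 200–280 nm in a 1.0 cm pathlength cuvette (1 nm/min, 4 s response, 1 nm bandwidth). Test peptide was diluted to 16 µM in PBS pH 7.0 with varying trifluoroethanol. Observed ellipticity was converted to molar ellipticity using mean residue weight, path length and concentration. Relative helix content was deduced from these spectra.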

GRK2 (β2AR substrate) = target: T1, GRK2 (β2AR substrate) (Bos taurus, UniProt P21146); assay: Inhibition of GRK2 phosphorylation of β2AR by GRK peptides; type: biochemical
T1 sequence (P21146 1-689): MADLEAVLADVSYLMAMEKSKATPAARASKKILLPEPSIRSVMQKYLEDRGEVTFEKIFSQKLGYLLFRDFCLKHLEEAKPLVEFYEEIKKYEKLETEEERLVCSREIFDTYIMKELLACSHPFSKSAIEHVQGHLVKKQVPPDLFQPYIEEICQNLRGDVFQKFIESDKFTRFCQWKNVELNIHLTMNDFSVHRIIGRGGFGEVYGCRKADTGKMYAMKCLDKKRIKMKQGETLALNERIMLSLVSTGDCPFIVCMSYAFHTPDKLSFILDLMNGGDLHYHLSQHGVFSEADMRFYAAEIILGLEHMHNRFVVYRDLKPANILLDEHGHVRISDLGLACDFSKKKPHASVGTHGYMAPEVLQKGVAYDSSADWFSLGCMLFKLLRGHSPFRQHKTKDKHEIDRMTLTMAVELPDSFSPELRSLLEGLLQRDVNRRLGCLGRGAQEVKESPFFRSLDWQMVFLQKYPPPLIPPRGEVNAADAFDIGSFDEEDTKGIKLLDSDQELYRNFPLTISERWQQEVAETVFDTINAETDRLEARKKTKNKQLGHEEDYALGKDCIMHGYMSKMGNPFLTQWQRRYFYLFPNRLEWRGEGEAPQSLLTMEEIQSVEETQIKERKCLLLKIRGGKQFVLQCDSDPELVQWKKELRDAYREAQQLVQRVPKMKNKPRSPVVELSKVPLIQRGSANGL

[2] = target: T2, GRK2 (rhodopsin substrate) (Bos taurus, UniProt P21146); assay: Inhibition of GRK2 phosphorylation of Rho* by GRK peptides; type: biochemical; settings: 1-15 µM rhodopsin, 60 µM peptide; 3 independent experiments
T2 sequence (P21146 1-689): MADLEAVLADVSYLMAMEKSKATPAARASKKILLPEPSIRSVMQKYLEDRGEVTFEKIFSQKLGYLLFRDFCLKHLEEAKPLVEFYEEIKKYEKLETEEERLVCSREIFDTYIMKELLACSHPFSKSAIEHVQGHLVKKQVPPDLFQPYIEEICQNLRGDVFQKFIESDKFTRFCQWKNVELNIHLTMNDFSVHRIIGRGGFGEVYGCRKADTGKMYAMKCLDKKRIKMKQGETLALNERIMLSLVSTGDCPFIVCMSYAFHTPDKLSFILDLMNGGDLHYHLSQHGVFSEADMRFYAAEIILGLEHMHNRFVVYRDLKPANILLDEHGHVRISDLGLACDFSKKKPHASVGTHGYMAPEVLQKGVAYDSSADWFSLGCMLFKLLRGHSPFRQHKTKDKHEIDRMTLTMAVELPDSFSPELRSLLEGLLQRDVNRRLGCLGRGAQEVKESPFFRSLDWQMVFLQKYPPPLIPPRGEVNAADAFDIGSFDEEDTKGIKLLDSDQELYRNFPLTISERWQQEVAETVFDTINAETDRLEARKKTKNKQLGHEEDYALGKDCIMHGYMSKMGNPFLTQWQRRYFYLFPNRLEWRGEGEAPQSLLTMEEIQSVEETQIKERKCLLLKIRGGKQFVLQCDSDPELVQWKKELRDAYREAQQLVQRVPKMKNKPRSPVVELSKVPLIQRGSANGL
In short: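 Sf9-expressed, purified GRK2 (20 nM) phosphorylated 1–15 µM light-activated rhodopsin with or without 60 µM test peptide. Products were resolved by SDS-PAGE and autoradiographed, then bands were excised and scintillation-counted. Values are mean ± SD from three experiments.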

[3] = target: T2, GRK2 (rhodopsin substrate); settings: cited from earlier work
GPCR = settings: cited from earlier work
[4] = test system: β2-adrenergic receptor (β2AR); assay: Phosphorylation of purified β2AR by purified GRK2 mutants; type: biochemical, human; settings: 50 nM β2AR in mixed micelles, 20 nM GRK2, 10 µM isoproterenol, 0.2 mM ATP, 30°C; 3 experiments
rhodopsin (Rho*) = assay: Phosphorylation of light-activated rhodopsin; type: biochemical; settings: COS-1 lysates, 2-20 min, 30°C; autoradiography (Fig. 1B)

helix formation ([1]; in solution without TFE (0% TFE)): minimal helical formation in solution
helix formation ([1]; in the presence of TFE (25-50%)): no helix formation was observed
Molecule: MADLEAPLADVYSL [Pro peptide]

IC50 (GRK2 (β2AR substrate)): ~50 µM
Km change [2]: no change in the Km
Molecule: MADLEAVLADVYSL [GRK2 peptide]

effect on GRK2-mediated β2AR phosphorylation (GRK2 (β2AR substrate); 200 µM peptide, 3 experiments (Fig. 4E)): no significant effect
Molecule: MELENIVANTLLK [GRK5 peptide, reference compound]
effect on GRK2-mediated phosphorylation of rhodopsin [3]: no effect

B1: V477D: mutation in the AGC kinase C-tail of GRK2, literature (protein, UniProt P25098 1-689, looked up, variant V477D)
Beta-adrenergic receptor …: MADLEAVLADVSYLMAMEKSKATPAARASKKILLPEPSIRSVMQKYLEDRGEVTFEKIFSQKLGYLLFRDFCLNHLEEARPLVEFYEEIKKYEKLETEEERVARSREIFDSYIMKELLACSHPFSKSATEHVQGHLGKKQVPPDLFQPYIEEICQNLRGDVFQKFIESDKFTRFCQWKNVELNIHLTMNDFSVHRIIGRGGFGEVYGCRKADTGKMYAMKCLDKKRIKMKQGETLALNERIMLSLVSTGDCPFIVCMSYAFHTPDKLSFILDLMNGGDLHYHLSQHGVFSEADMRFYAAEIILGLEHMHNRFVVYRDLKPANILLDEHGHVRISDLGLACDFSKKKPHASVGTHGYMAPEVLQKGVAYDSSADWFSLGCMLFKLLRGHSPFRQHKTKDKHEIDRMTLTMAVELPDSFSPELRSLLEGLLQRDVNRRLGCLGRGAQEVKESPFFRSLDWQMVFLQKYPPPLIPPRGEDNAADAFDIGSFDEEDTKGIKLLDSDQELYRNFPLTISERWQQEVAETVFDTINAETDRLEARKKAKNKQLGHEEDYALGKDCIMHGYMSKMGNPFLTQWQRRYFYLFPNRLEWRGEGEAPQSLLTMEEIQSVEETQIKERKCLLLKIRGGKQFILQCDSDPELVQWKKELRDAYREAQQLVQRVPKMKNKPRSPVVELSKVPLVQRGSANGL
receptor phosphorylation and receptor-mediated activation (GPCR; GRK2 AGC kinase C-tail mutation): defective in receptor phosphorylation and receptor-mediated activation
activity against non-receptor substrates (GPCR): reduced activity against non-receptor substrates

decrease in β2AR phosphorylation activity vs wild-type GRK2 [4]: ~ 60%
B2: D3K: GRK2 amino terminal point mutant, Asp-3 to lysine (protein)
chain: MAKLEAVLADVSYLMAMEKSKATPAARASKKILLPEPSIRSVMQKYLEDRGEVTFEKIFSQKLGYLLFRDFCLKHLEEAKPLVEFYEEIKKYEKLETEEERLVCSREIFDTYIMKELLACSHPFSKSAIEHVQGHLVKKQVPPDLFQPYIEEICQNLRGDVFQKFIESDKFTRFCQWKNVELNIHLTMNDFSVHRIIGRGGFGEVYGCRKADTGKMYAMKCLDKKRIKMKQGETLALNERIMLSLVSTGDCPFIVCMSYAFHTPDKLSFILDLMNGGDLHYHLSQHGVFSEADMRFYAAEIILGLEHMHNRFVVYRDLKPANILLDEHGHVRISDLGLACDFSKKKPHASVGTHGYMAPEVLQKGVAYDSSADWFSLGCMLFKLLRGHSPFRQHKTKDKHEIDRMTLTMAVELPDSFSPELRSLLEGLLQRDVNRRLGCLGRGAQEVKESPFFRSLDWQMVFLQKYPPPLIPPRGEVNAADAFDIGSFDEEDTKGIKLLDSDQELYRNFPLTISERWQQEVAETVFDTINAETDRLEARKKTKNKQLGHEEDYALGKDCIMHGYMSKMGNPFLTQWQRRYFYLFPNRLEWRGEGEAPQSLLTMEEIQSVEETQIKERKCLLLKIRGGKQFVLQCDSDPELVQWKKELRDAYREAQQLVQRVPKMKNKPRSPVVELSKVPLIQRGSANGL
ability to phosphorylate Rho* (rhodopsin (Rho*)): completely defective in their ability to phosphorylate Rho*

decrease in β2AR phosphorylation activity vs wild-type GRK2 [4]: 90–95%
B3: L4A: GRK2 amino terminal point mutant, Leu-4 to alanine (protein)
chain: MADAEAVLADVSYLMAMEKSKATPAARASKKILLPEPSIRSVMQKYLEDRGEVTFEKIFSQKLGYLLFRDFCLKHLEEAKPLVEFYEEIKKYEKLETEEERLVCSREIFDTYIMKELLACSHPFSKSAIEHVQGHLVKKQVPPDLFQPYIEEICQNLRGDVFQKFIESDKFTRFCQWKNVELNIHLTMNDFSVHRIIGRGGFGEVYGCRKADTGKMYAMKCLDKKRIKMKQGETLALNERIMLSLVSTGDCPFIVCMSYAFHTPDKLSFILDLMNGGDLHYHLSQHGVFSEADMRFYAAEIILGLEHMHNRFVVYRDLKPANILLDEHGHVRISDLGLACDFSKKKPHASVGTHGYMAPEVLQKGVAYDSSADWFSLGCMLFKLLRGHSPFRQHKTKDKHEIDRMTLTMAVELPDSFSPELRSLLEGLLQRDVNRRLGCLGRGAQEVKESPFFRSLDWQMVFLQKYPPPLIPPRGEVNAADAFDIGSFDEEDTKGIKLLDSDQELYRNFPLTISERWQQEVAETVFDTINAETDRLEARKKTKNKQLGHEEDYALGKDCIMHGYMSKMGNPFLTQWQRRYFYLFPNRLEWRGEGEAPQSLLTMEEIQSVEETQIKERKCLLLKIRGGKQFVLQCDSDPELVQWKKELRDAYREAQQLVQRVPKMKNKPRSPVVELSKVPLIQRGSANGL

decrease in β2AR phosphorylation activity vs wild-type GRK2 [4]: 90–95%
B4: D10A: GRK2 amino terminal point mutant (protein)
chain: MADLEAVLAAVSYLMAMEKSKATPAARASKKILLPEPSIRSVMQKYLEDRGEVTFEKIFSQKLGYLLFRDFCLKHLEEAKPLVEFYEEIKKYEKLETEEERLVCSREIFDTYIMKELLACSHPFSKSAIEHVQGHLVKKQVPPDLFQPYIEEICQNLRGDVFQKFIESDKFTRFCQWKNVELNIHLTMNDFSVHRIIGRGGFGEVYGCRKADTGKMYAMKCLDKKRIKMKQGETLALNERIMLSLVSTGDCPFIVCMSYAFHTPDKLSFILDLMNGGDLHYHLSQHGVFSEADMRFYAAEIILGLEHMHNRFVVYRDLKPANILLDEHGHVRISDLGLACDFSKKKPHASVGTHGYMAPEVLQKGVAYDSSADWFSLGCMLFKLLRGHSPFRQHKTKDKHEIDRMTLTMAVELPDSFSPELRSLLEGLLQRDVNRRLGCLGRGAQEVKESPFFRSLDWQMVFLQKYPPPLIPPRGEVNAADAFDIGSFDEEDTKGIKLLDSDQELYRNFPLTISERWQQEVAETVFDTINAETDRLEARKKTKNKQLGHEEDYALGKDCIMHGYMSKMGNPFLTQWQRRYFYLFPNRLEWRGEGEAPQSLLTMEEIQSVEETQIKERKCLLLKIRGGKQFVLQCDSDPELVQWKKELRDAYREAQQLVQRVPKMKNKPRSPVVELSKVPLIQRGSANGL
ability to phosphorylate Rho* (rhodopsin (Rho*)): completely defective in their ability to phosphorylate Rho*
